IDH1 R132H inh: inhibitors of IDH1 R132H reductase, primary screen, biochemical, plate reader, single point; Isocitrate dehydrogenase [NADP] cytoplasmic (Homo sapiens), O75874; diaphorase/resazurin fluorescence, 60 min; inhibition, % at 10 µM; hit rate 0.18% among 70,000; in the data active = inhibition above about 34%; inconclusive = no clear call, values can overlap the other calls; inactive = below about 11%;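 note: 0% = DMSO and 100% = no enzyme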
Target sequence (O75874 whole entry R132H): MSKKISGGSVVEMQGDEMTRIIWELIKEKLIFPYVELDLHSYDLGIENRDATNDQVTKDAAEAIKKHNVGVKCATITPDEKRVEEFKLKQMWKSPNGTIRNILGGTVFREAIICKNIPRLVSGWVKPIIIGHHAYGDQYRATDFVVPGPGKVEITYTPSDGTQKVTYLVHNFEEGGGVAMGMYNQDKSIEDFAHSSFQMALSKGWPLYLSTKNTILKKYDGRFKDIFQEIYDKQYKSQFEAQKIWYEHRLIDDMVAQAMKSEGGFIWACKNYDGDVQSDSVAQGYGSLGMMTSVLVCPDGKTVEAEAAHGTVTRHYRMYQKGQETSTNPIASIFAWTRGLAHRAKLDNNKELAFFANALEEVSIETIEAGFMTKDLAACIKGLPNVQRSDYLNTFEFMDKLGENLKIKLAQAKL
KDM4C inh: inhibitors of GASC-1 (KDM4C) histone demethylase, primary screen, biochemical, single concentration HTS; hit rate 0.15% among 96,000; inhibition, % at 12.5 µM; Lysine-specific demethylase 4C (Homo sapiens), Q9H3R0; GST-KDM4C 2-372, H3K9me3 peptide, LANCE TR-FRET;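 active = mean replicate inhibition above about 25%, with at least 55% of replicates also reaching it, limit read from the data, passing the limit was not always enough; inconclusive = only one of those two conditions met; inactive = neither condition met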
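Material: N-terminal GST-fused human GASC-1 (KDM4C) fragment, residues 2-372. Input: 10 nM enzyme. Incubation: enzyme reaction 30 min, then detection 60 min, both room temperature. Doses: one test concentration per compound. Read-out basis: inhibition from TR-FRET ratio decrease. Detection: LANCE TR-FRET, excitation 340 nm, emissions 618 and 671 nm.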
Pf Dd2 growth: P. falciparum Dd2 growth inhibitors, primary screen, SYBR Green fluorescence, single dose replicates; 72 h; stronger effect = lower value; activity change, % at 10 µM; hit rate 2.3% among 94,000; AID 1159554, 2015; in the data active = activity change below about -80%; inconclusive = no clear call, values can overlap the other calls
T cruzi growth-1: T. cruzi intracellular proliferation inhibitors, primary screen, cell-based, beta-gal Tulahuen parasites, NIH3T3 host, luminescence; T. cruzi beta-gal in NIH3T3, GalScreen luminescence, 90 h; inhibition, % at 8.34 µM; hit rate 5.9% among 77,000; AID 624255, 2012;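 active = mean inhibition above about 93%, with at least 55% of replicates each passing it, limit read from the data, passing the limit was not always enough; inconclusive = only one of those two conditions holds; inactive = neither condition holds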
T cruzi growth-2: T. cruzi intracellular proliferation inhibitors, confirmation, cell-based, NIH3T3 host, beta-gal parasite, luminescence, cherry-pick; hit rate 72% among 5,600; inhibition, % at 8.35 µM; T. cruzi beta-gal in NIH3T3, GalScreen luminescence, 90 h; shares compounds with T cruzi growth-1;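 active = mean replicate inhibition above about 95% and at least 55% of replicates individually reaching it, limit read from the data; inconclusive = only one of the two criteria is met; inactive = neither criterion is met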
T cruzi growth-3: inhibitors of intracellular T. cruzi replication, confirmation, NIH3T3 host cells, beta-gal parasites, cherry-pick, set 2. inhibition, % at 2.09 µM. T. cruzi beta-gal in NIH3T3, GalScreen luminescence, 90 h. AID 651740, 2012. shares compounds with T cruzi growth-1. hit rate 21% among 5,600;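 active = mean inhibition above about 95%, with at least 55% of replicates also reaching it, limit read from the data; inconclusive = meets just one of the two conditions; inactive = meets neither condition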;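 note: plate controls were neutral control median for no effect and positive control median for full effect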
3T3 cytotox: cytotoxicity in mouse NIH/3T3 fibroblasts, confirmation, cytotoxicity control for T. cruzi proliferation inhibitor project, cell-based, cherry-pick, single point. NIH/3T3 viability, CellTiter-Glo ATP luminescence, 90 h. hit rate 14% among 5,600. cytotoxicity (signal decrease), % at 8.35 µM. shares compounds with T cruzi growth-1;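 active = mean signal decrease across replicates above about 35% based on untreated-well scatter, with enough replicates individually passing, limit read from the data; inconclusive = no rule stated though some were filed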;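 note: 0% = median of neutral control wells and 100% = median of positive control wells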
3T3 cytotox 2: NIH/3T3 fibroblast cytotoxicity, confirmation, cytotoxicity control, cell-based, cherry-pick, single point, set 2; shares compounds with T cruzi growth-1; NIH/3T3 viability, CellTiter-Glo ATP luminescence, 90 h; inhibition, % at 24.9 µM; hit rate 56% among 5,600; AID 651744, 2012;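 active = mean loss of cell viability signal at or above a set limit, and enough replicates individually reaching it; inconclusive = meets only the mean limit or only the replicate share; inactive = meets neither condition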;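 note: 0% = median of neutral control wells and 100% = median of positive control wells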
Starred values were filed as active, the others as inactive. An excerpt weighted towards active compounds, which were near 5.9% of everything screened.

Screening CCOc1ccc(NS(=O)(=O)c2cc(C(=O)O)ccc2OC)cc1 returned IDH1 R132H inh 0.5.
Screening CCC(=O)N1CCC2(CC1)CN(C(C)=O)[C@@H](CO)c1[nH]c3cc(OC)ccc3c12 returned KDM4C inh -0.5 and Pf Dd2 growth 0.7.
`COc1ccc([N+](=O)[O-])cc1NC(=O)COc1ccc(C(C)(C)C)cc1Br` gave IDH1 R132H inh 0.3.
Screening COC(=O)c1cc(NC(=O)COc2ccc(Br)cc2)cc(C(=O)OC)c1 returned IDH1 R132H inh 0.3.
Screening C[C@@H]1CN([C@@H](C)CO)S(=O)(=O)c2ccc(-c3ccccc3F)cc2O[C@@H]1CN(C)Cc1ccncc1 returned IDH1 R132H inh 7.6, KDM4C inh 4.0, Pf Dd2 growth -5.0, T cruzi growth-1 100.3*, T cruzi growth-2 inconclusive, T cruzi growth-3 83.4, 3T3 cytotox 29.0 and 3T3 cytotox 2 46.8*.
C[C@@H]1CN([C@@H](C)CO)C(=O)c2c(c3ccccc3n2C)-c2ccccc2CO[C@H]1CN(C)C(=O)Nc1ccc2c(c1)OCO2 was read as KDM4C inh 0.9, Pf Dd2 growth -82.4*, T cruzi growth-1 105.4*, T cruzi growth-2 85.2, T cruzi growth-3 33.3, 3T3 cytotox 13.4 and 3T3 cytotox 2 15.3.
Screening O=C(CCc1ccc(O)cc1)c1c(O)cc(O[C@@H]2O[C@H](CO)[C@@H](O)[C@H](O)[C@H]2O)cc1O returned IDH1 R132H inh 0.8.
For C[C@H](CO)N1C[C@H](C)[C@H](CN(C)C(=O)c2ccc3c(c2)OCO3)Oc2cc(-c3ccncc3)ccc2S1(=O)=O the results were IDH1 R132H inh -0.1, KDM4C inh -0.3, Pf Dd2 growth -38.0, T cruzi growth-1 103.8*, T cruzi growth-2 81.5, T cruzi growth-3 59.1, 3T3 cytotox 15.6 and 3T3 cytotox 2 27.8*.
Screening COc1ccc(S(=O)(=O)Nc2ccc3c(c2)C(=O)N([C@@H](C)CO)C[C@H](C)[C@H](CN(C)C(=O)NC(C)C)O3)cc1 returned IDH1 R132H inh 1.0, KDM4C inh 2.2, Pf Dd2 growth 3.5, T cruzi growth-1 109.0*, T cruzi growth-2 -4.9, T cruzi growth-3 -15.9, 3T3 cytotox 1.2 and 3T3 cytotox 2 -9.5.
Screening COc1ccccc1C#Cc1ccc2c(c1)O[C@H](CN(C)Cc1ccccc1)[C@@H](C)CN([C@H](C)CO)S2(=O)=O returned IDH1 R132H inh 2.3, KDM4C inh -3.2, Pf Dd2 growth -77.5, T cruzi growth-1 113.6*, T cruzi growth-2 98.9*, T cruzi growth-3 112.3*, 3T3 cytotox -46.5 and 3T3 cytotox 2 -15.7.
`C[C@H]1CCCCO[C@H](CN(C)S(=O)(=O)c2cccs2)[C@@H](C)CN([C@@H](C)CO)C(=O)c2cc(NC(=O)Nc3ccccc3)ccc2O1` gave IDH1 R132H inh -6.2, KDM4C inh -1.2, T cruzi growth-1 107.1*, T cruzi growth-2 105.6*, T cruzi growth-3 36.4, 3T3 cytotox 3.4 and 3T3 cytotox 2 27.4*.
`O=S(=O)(c1ccccc1)N1CCCCN2[C@H](CO)[C@H](c3ccc(-c4ccccc4)cc3)[C@@H]2C1` gave KDM4C inh 0.7, Pf Dd2 growth 15.6, T cruzi growth-1 104.2*, T cruzi growth-2 100.1*, T cruzi growth-3 83.7, 3T3 cytotox -4.7 and 3T3 cytotox 2 49.0*.
For C[C@@H]1CN([C@@H](C)CO)S(=O)(=O)c2ccc(C#CC(C)(C)O)cc2O[C@H]1CN(C)Cc1ccncc1 the results were IDH1 R132H inh 2.0, KDM4C inh 0.0, Pf Dd2 growth -38.7, T cruzi growth-1 99.9*, T cruzi growth-2 100.0*, T cruzi growth-3 75.7, 3T3 cytotox 11.8 and 3T3 cytotox 2 55.9*.
Screening CC(C)C#Cc1ccc([C@@H]2[C@@H](CO)N3C(=O)CN(C(=O)C4CCCCC4)C[C@H]23)cc1 returned KDM4C inh -0.3 and Pf Dd2 growth -21.2.
Screening C[C@@H]1CCCCO[C@@H](CN(C)Cc2ccc3c(c2)OCO3)[C@H](C)CN([C@H](C)CO)C(=O)c2cc(NC(=O)Nc3ccc(F)cc3)ccc2O1 returned KDM4C inh 1.0, Pf Dd2 growth -77.6, T cruzi growth-1 inconclusive, T cruzi growth-2 96.6*, T cruzi growth-3 100.3*, 3T3 cytotox 24.1 and 3T3 cytotox 2 104.1*.
Screening O=C(C[C@H]1CC[C@@H]2[C@H](COC[C@@H](O)CN2S(=O)(=O)c2cccc(F)c2)O1)Nc1ccc(-c2ccccc2)cc1 returned KDM4C inh -1.9, Pf Dd2 growth -32.5, T cruzi growth-1 96.3*, T cruzi growth-2 103.0*, T cruzi growth-3 60.2, 3T3 cytotox 49.8* and 3T3 cytotox 2 100.7*.
For N#C[C@H]1[C@@H](c2ccc(-c3ccccc3)cc2)[C@@H](CO)N1C(=O)Cc1ccccc1 the results were KDM4C inh -0.1, Pf Dd2 growth 13.8 and T cruzi growth-1 49.4.
For CC(C)NC(=O)Nc1ccc2c(c1)C(=O)N([C@H](C)CO)C[C@@H](C)[C@@H](CN(C)C(=O)Nc1ccc(C(F)(F)F)cc1)OCCCC[C@@H](C)O2 the results were KDM4C inh 15.5, Pf Dd2 growth -73.0, T cruzi growth-1 105.2*, T cruzi growth-2 104.0*, T cruzi growth-3 91.8, 3T3 cytotox 11.9 and 3T3 cytotox 2 20.0.
Screening C[C@H](CO)N1C[C@H](C)[C@@H](CN(C)C(=O)c2ccccc2)Oc2cc(/C=C/c3ccccc3)ccc2S1(=O)=O returned IDH1 R132H inh 0.2, Pf Dd2 growth -69.5, T cruzi growth-1 inconclusive, T cruzi growth-2 103.9*, T cruzi growth-3 59.4, 3T3 cytotox 6.1 and 3T3 cytotox 2 42.6*.
